From ChEMBL document CHEMBL3046885, “Toxicity of (+)- and (-)-gossypol to the plant pathogen, Rhizoctonia solani” (2002)
Several values for one entry are separate records, joined by “and”; a condition that tells them apart may be missing. Equal entries are not always repeated.

Experiments:
[1] = tested on: Rhizoctonia solani; assay: Antifungal activity against Rhizoctonia solani J-1 after 4 to 5 days; format: functional
Procedure, shortened: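 Mycelial suspension of strain J-1 (grown 3-4 days at 26-28 °C in potato dextrose broth with rifampicin, macerated in buffered defined medium, pH 6.3, 125 mM glucose). Mixed 1:1 with compound in medium/DMSO; 12 wells per concentration, DMSO controls. Incubated 48 h at 26-28 °C in dark, then plated on PDA and scored visually after 4-5 days. LD100 is the lowest concentration giving no growth. At least three assays.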

[2] = tested on: Rhizoctonia solani; assay: Antifungal activity against Rhizoctonia solani J-1 after 72 hr by turbimetric assay; format: functional; conditions: read-out: ED50 (the source's name)
Procedure, shortened: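 Sieved macerated mycelium of strain J-1 was held 10 h in buffered defined medium (pH 6.3, 125 mM glucose), then mixed 1:1 with compound in medium/DMSO. Ten wells per concentration; DMSO control. Incubated at 26-28 °C in dark. OD750 was read from 72 h, every 12 h, until control OD reached 0.065-0.100. ED50 came from fractional effect versus concentration. Three plates per experiment, at least four experiments.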

Structure (SMILES) | LD100 [1] | EC50 ([2]; Rhizoctonia solani, J-1, 72 h) | EC50 [2]
COc1c(C)cc2c3c(c(O)c(O)c(C(C)C)c13)CO2 [DESOXHEMIGOSSYPOL-6-METHYL ETHER] | 40 µM | 2.52 µM | –
Cc1cc(O)c2c(C=O)c(O)c(O)c(C(C)C)c2c1 [HEMIGOSSYPOL] | 77 µM | 21.4 µM | –
CC1=Cc2cccc(C)c2C(=O)C1=O [O-HIBISCANONE] | 27 µM | 3.76 µM | –
Cc1cc2c3c(c(O)c(O)c(C(C)C)c3c1)CO2 [DESOXYHEMIGOSSYPOL] | 41 µM | 3.52 µM | –
Cc1cc2c(C(C)C)c(O)c(O)c(C=O)c2c(O)c1-c1c(C)cc2c(C(C)C)c(O)c(O)c(C=O)c2c1O [GOSSYPOL] | >106 µM | 25.1 µM | 24.3 µM and 23.9 µM
COc1cc(O)c2c(C=O)c(O)c(O)c(C(C)C)c2c1 [HEMIGOSSYPOL-6-METHYL ETHER] | 55 µM | 13.1 µM | –
